# Results: ChEMBL document CHEMBL4385624, “l-Type amino acid transporter 1 activity of 1,2,3-triazolyl analogs of l-histidine and l-tryptophan” (Bioorg Med Chem Lett, 2019)
# What was measured:
# Format in all cases: cell-based
# [1] = molecular target: T1, Large neutral amino acids transporter small subunit 1 (Homo sapiens, UniProt Q01650); assay: Trans-stimulation of human LAT1 expressed in TREx HEK293 cells assessed as induction of [3H]-gabapentin efflux at 200 uM after 3 mins by scintillation counting analysis relative to L-phenylalanine
# Method in brief: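 [³H]-gabapentin-preloaded HEK-hLAT1 cells (inducible) were treated with compound at 200 μM. Efflux rate was taken at 3 min and expressed as % of the rate induced by L-phenylalanine, averaged over seven experiments. At least triplicate, 24-well poly-D plates.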
# [2] = molecular target: T1, Large neutral amino acids transporter small subunit 1; assay: Cis-inhibition of human LAT1 expressed in TREx HEK293 cells at 200 uM assessed as inhibition of [3H]-gabapentin uptake preincubated for 3 mins at 37 degC followed by washing with choline buffer and measured after 3 hrs by scintillation counting analysis relative to BCH
# [3] = molecular target: T1, Large neutral amino acids transporter small subunit 1; assay: Cis-inhibition of human LAT1 expressed in TREx HEK293 cells assessed as inhibition of [3H]-gabapentin uptake preincubated for 3 mins at 37 degC followed by washing with choline buffer and measured after 3 hrs by scintillation counting analysis
# Method in brief: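 Inducible hLAT1 HEK cells in 24-well poly-D plates, pH 7.4. Cells were exposed to [³H]-gabapentin (6 nM) plus test compound at 0.1–500 μM. […] Run at least in triplicate.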
# [4] = molecular target: T1, Large neutral amino acids transporter small subunit 1; assay: Trans-stimulation of human LAT1 expressed in TREx HEK293 cells assessed as induction of [3H]-gabapentin efflux at 200 uM after 3 mins by scintillation counting analysis
# Method in brief: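 HEK cells with inducible hLAT1 were preloaded with [³H]-gabapentin, then exposed to test compound at 200 μM. Efflux rate (fmol/min) was calculated 3 min after compound addition. Data from at least triplicate wells in 24-well poly-D plates.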
# T1 sequence (Q01650 whole entry): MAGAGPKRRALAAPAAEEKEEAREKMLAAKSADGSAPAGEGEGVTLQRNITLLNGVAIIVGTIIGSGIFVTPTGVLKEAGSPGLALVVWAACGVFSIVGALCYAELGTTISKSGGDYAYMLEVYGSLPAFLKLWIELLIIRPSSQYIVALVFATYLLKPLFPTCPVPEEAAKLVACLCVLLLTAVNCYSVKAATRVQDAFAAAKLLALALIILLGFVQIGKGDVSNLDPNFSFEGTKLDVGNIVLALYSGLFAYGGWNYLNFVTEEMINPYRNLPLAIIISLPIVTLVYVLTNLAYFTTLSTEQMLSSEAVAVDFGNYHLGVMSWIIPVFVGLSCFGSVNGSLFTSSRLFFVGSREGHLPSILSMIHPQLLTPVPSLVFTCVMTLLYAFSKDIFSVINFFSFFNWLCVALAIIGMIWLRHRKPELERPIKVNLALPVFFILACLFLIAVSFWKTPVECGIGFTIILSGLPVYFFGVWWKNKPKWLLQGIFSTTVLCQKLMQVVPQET
Activity [1] [%],inhibition [2] [%],IC50 [3] [µM],Activity [4] [fmol/min],Compound
43,–,–,–,N[C@@H](Cc1cn(Cc2ccccc2)nn1)C(=O)O
37,13,> 1000,–,N[C@@H](Cn1cc(-c2ccccc2)nn1)C(=O)O
70,38,440,–,Cc1cn(C[C@H](N)C(=O)O)nn1
82,58,160,–,N[C@@H](Cn1ccnn1)C(=O)O
63,20,> 1000,–,Cn1cc(C[C@H](N)C(=O)O)nn1
49,-6,–,–,N[C@@H](Cn1cc(Cc2ccccc2)nn1)C(=O)O
100,59,340,–,N[C@@H](Cn1nnc2ccccc21)C(=O)O
–,–,–,2.7,N[C@@H](Cc1ccccc1)C(=O)O
–,–,110,–,N[C@@H](Cc1c[nH]cn1)C(=O)O [HISTIDINE]
57,14,> 1000,–,N[C@@H](Cn1cc(CO)nn1)C(=O)O
